# High-throughput results (PubChem BioAssay)
# HUVEC prolif 384 – inhibitors of HUVEC proliferation, primary screen, cell-based, 384-well; actives 1.1% (n = 86,000); viability, % at 10 µM (by protocol); AID 648, 2007; CellTiter-Glo luminescence, 72 h; active compounds read low;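 active = viability at or below 30%; inactive = viability above 30%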;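 also: 100% = median luminescence of DMSO-only cell control wells on each plate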
# PTEN del growth – growth suppression of PTEN-null HCT116, primary screen, cell-based, CellTiter-Glo | HCT116 PTEN-null viability, 60 h; active compounds read low | viability, % at 10 µM | actives 1.2% (n = 140,000) | AID 827, 2007;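 active = viability at or below a set limit, 4 SD under the median of all tested compounds, cut at about 3.7% in these data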;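 also: PTEN knockout HCT116 line with beta catenin targeted HCT116 as companion control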
# HCT116 bCat-KO – primary screen for growth suppressors in beta-catenin knockout HCT116 cells (colon tumor, human) | viability, % at 10 µM | HCT116 beta-catenin knockout viability, CellTiter-Glo, 60 h; active compounds read low | actives 1.5% (n = 140,000) | AID 818, 2007;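 active = viability at or under a set limit, the compound median less 4 SD, cut at about 6% in these data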;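 also: 0% = Hyamine 1622 control at 20 µM and 100% = untreated cell control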
# H69AR growth 86K – proliferation blockers of H69AR lung cancer cells, primary screen, cell-based, human, 86K library; viability, % at 10 µM; actives 6% (n = 85,000); H69AR lung tumor viability, ATP luminescence, 72 h; active compounds read low;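 active = viability at or below 40%; inactive = viability above 40%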;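 also: multidrug resistant small cell line overexpressing MRP-1 efflux transporter; 100% = mean luminescence of untreated control wells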
# Fibroblast inh – antiproliferative effect on LL 47 fibroblasts – human, LL 47 cells, CellTiter-Glo luminescence, primary screen; LL 47 human lung fibroblast viability, ATP luminescence; active compounds read low; AID 719, 2007; viability, % at 10 µM; actives 1.1% (n = 85,000);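 active = viability at or below 50% in the single dose screen; inactive = viability above 50%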;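 also: compound exposure lasted 72 h before the ATP readout; 100% = median luminescence of untreated cell-only wells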
#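 Test system: LL 47 human lung fibroblasts / Quantity: 1,150 cells in each well / Medium: IMEM growth medium with 15% fetal bovine serum / Incubation: 72 h compound exposure at 37 °C after overnight plating / Detection: CellTiter-Glo luminescence measuring cellular ATP / Read-out: % viability versus median cells-only luminescence / Benchmarks: cell-only wells, no compound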
# The depositor's hits bear a star; . = not tested or not shown. Only a selection was taken, and hits are over-represented in it overall.
SMILES,HUVEC prolif 384,PTEN del growth,HCT116 bCat-KO,H69AR growth 86K,Fibroblast inh
FC(F)(F)c1cc(-c2ccco2)nc(N2CCN(c3ccccc3)CC2)n1,97,76,84,70,90
O=C(CSc1nnc(COc2cccc3cccnc23)o1)N1CCc2ccccc21,97,35,22,51,94
CCOC(=O)c1cnc2c(N=Nc3cccc(Cl)c3)c(N)nn2c1N,.,2.5*,3.4*,.,.
CCN(CC)S(=O)(=O)c1cccc(NC(=O)COC(=O)CCC(=O)c2ccc(F)cc2)c1,.,92,87,.,.
CCCCNC(C(=O)Nc1ccc(Cl)c([N+](=O)[O-])c1)c1ccccc1 (stereo not drawn),.,78,84,.,.
COc1ccc(/C=N/NC(=O)CCSc2nc3ccccc3s2)cc1OC,.,82,88,.,.
COc1ccc(Cn2c(-c3ccc(C)cc3)c[n+]3ccccc23)cc1,.,16,13,.,.
CC1CN(S(=O)(=O)c2ccc(C(=O)Nc3nnc(-c4ccc5c(c4)CCCC5)o3)cc2)CC(C)O1 (stereo not drawn),7.0*,13,13,17*,39*
CC1(C)NC(=O)N(CCOCCOc2ccc3ccccc3c2Br)C1=O,78,77,78,33*,90
Cc1ccc2nsnc2c1S(=O)(=O)N(Cc1cc2cccc(C)c2[nH]c1=O)CC1CCCO1 (stereo not drawn),60,57,60,10*,90
CC(C)(C)c1nn(-c2ccccc2)c2[nH]c(=O)c(CNc3ccc4c(c3)OCCO4)cc12,53,67,79,101,92
COc1cccc(/C=C/C(=O)OCC(=O)NCC2CCCO2)c1OC (stereo not drawn),.,110,81,.,.
Cc1cc(Cl)c(S(=O)(=O)Nc2cccc(O)c2)cc1OCC(N)=O,.,106,101,.,.
CC(=O)n1cc(/C=N/NC(=O)c2sc(C)nc2C)c2ccccc21,84,48,45,22*,89
O=C(Nc1ccccc1-c1ccccc1)c1ccc(NC(=O)c2ccco2)cc1,84,87,94,81,91
CCN(CC)S(=O)(=O)c1ccc(NC(=O)CSc2nnc(-c3ccc(F)cc3)o2)cc1,94,74,77,54,104
Cc1ccc(-c2ccc(/C=N\NC(=O)c3cc4c(ccc5ccccc54)o3)o2)cc1[N+](=O)[O-],.,0.6*,1.2*,.,.
COCCNC(=O)NC1(C(F)(F)F)Oc2ccc(Cl)cc2O1 (stereo not drawn),57,63,58,34*,63
CC(Oc1cc(-c2ccccc2)cc2ccccc12)C(=O)N1CCOCC1 (stereo not drawn),80,78,90,36*,94
N#Cc1cc([N+](=O)[O-])cnc1N(CCO)CCO,.,94,89,.,.
COc1ccc(C2NCCc3c2[nH]c2ccccc32)cc1CSc1nc2ccccc2s1 (stereo not drawn),.,1.3*,1.4*,.,.
CCn1ncc(C2=NOC(C(=O)NCC(C)C)C2)c1C (stereo not drawn),95,86,89,98,105
S=c1nc(-c2ccccc2Cl)n(Cc2cccnc2)c2c1CCCC2,.,103,95,.,.
COn1c(SCc2ccc(C)cc2C)nc2ccccc2c1=O,89,47,50,31*,93
CNc1nnc(-c2cc3cc(Cl)ccc3oc2=O)s1,99,82,88,95,103
SMILES,HUVEC prolif 384,PTEN del growth,HCT116 bCat-KO,H69AR growth 86K,Fibroblast inh
Cc1cccc(C(=O)N2CCN(c3ccc(C(F)(F)F)cn3)CC2)c1C,93,74,71,81,97
CN(C)c1ccc(/C=C/C(O)=C2/C(=O)N(C)C3(C)CC2c2ccccc2O3)cc1 (stereo not drawn),91,52,56,21*,96
CN1C2C=C3C(C#N)=C(N)C(C#N)(C#N)[C@@H](c4cccs4)C3C1CC2 (stereo partly drawn),94,93,94,75,90
COc1ccc(/C=N/NC(=O)CCSc2nc3ccccc3s2)cc1,.,18,21,.,.
CCOc1ccc(CCNC(=O)Cn2cccc2C(=O)c2ccccc2C)cc1OCC,.,91,92,.,.
O=C(CSc1nc2cc(Cl)ccc2s1)Nc1cccc(S(=O)(=O)N2CCOCC2)c1,.,63,74,.,.
CC(C)(C)C1CCC(C(=O)OCC(=O)c2ccc[nH]2)CC1 (stereo not drawn),.,94,96,.,.
CCCOC(=O)c1ccc(Oc2cn[nH]c2-c2ccc(OCC)cc2O)cc1,9.5*,54,55,2.7*,96
Oc1ccc2ccccc2c1C1Nc2cccc3cccc(c23)N1,84,73,72,110,93
C/C(=N\NC(=O)c1ccc(Cl)c(Cl)c1)c1ccc(Br)s1,.,3.6*,6.1*,.,.
O=C1c2ccccc2C(=O)c2c1ccc1c(=O)n(C3CCCCC3)[nH]c21,3.2*,22,7,36*,.
Cc1c(/C=C(\C#N)c2nn(-c3ccccc3)c(N)c2C#N)c2ccccc2n1Cc1ccc(F)cc1,36,57,59,9.6*,65
CCN(CC)C(=O)c1ccc2c(c1[N+](=O)[O-])C(=O)c1ccccc1C2=O,.,2.6*,8,.,.
Cc1ccc(C)c(N2CCN(C(=O)C(Cc3ccccc3)n3cccc3)CC2)c1 (stereo not drawn),110,67,69,22*,90
CCOC(=O)c1c(NC(=O)CN2C(=O)c3ccccc3C2=O)sc(Cc2ccc3c(c2)OCO3)c1C,.,91,78,.,.
CCOc1ccc(C(C)NC(=O)C2CCC2)cc1 (stereo not drawn),.,89,93,.,.
CN(C)CCOc1nc(-c2ccccc2)nc2c1oc1ccccc12,4.4*,3.0*,2.0*,2.3*,30*
Cc1cc(NC(=O)c2ccc3c(c2)OCCO3)no1,85,72,79,34*,96
O=C(Nc1ccc(OC(F)F)cc1)Nc1cccc(C(F)(F)F)c1,31,3.1*,2.3*,3.7*,38*
O=C(/C=C/c1ccc([N+](=O)[O-])cc1)OCC(=O)N1c2ccccc2Sc2ccccc21,.,72,68,.,.
O=C(NC1CCCC1)C(c1ccc(F)cc1)N(Cc1ccc(F)cc1)C(=O)CCl (stereo not drawn),.,81,83,.,.
COC(=O)c1c(NC(=O)c2ccccc2)sc2c1CC(C)(C)OC2,97,90,88,36*,99
Cc1sc2ncnc(NCC(c3ccco3)N3CCCC3)c2c1C (stereo not drawn),75,41,31,36*,89
COC(=O)c1ccccc1NC(=S)N(Cc1ccc2c(c1)OCO2)Cc1cc2cccc(C)c2[nH]c1=O,.,79,80,.,.
Cc1ccc(C)c(N2CCN(C(=O)c3ccc(CS(=O)(=O)c4ccccc4C)o3)CC2)c1,54,21,16,15*,78
OC1(c2cccc(C(F)(F)F)c2)CCN(c2ncnc3c2[nH]c2ccccc23)CC1,46,1.3*,1.2*,19*,81
CCOC(=O)c1sc(NC(=O)c2ccccc2)cc1C,.,65,78,.,.
c1ccc(-c2cnn3c(-c4ccccc4)c(-c4ccccc4)nc3n2)cc1,.,41,46,.,.
CC(C)Cn1c(=O)c2c(nc3n2CCCN3CCc2ccccc2)n(C)c1=O,97,86,84,34*,93
CCN(CC)CCNC(=O)c1ccc(N2CCCCC2)c(NS(=O)(=O)c2ccc(C)cc2)c1,66,1.8*,1.8*,77,67
